# Data as given in ChEMBL document CHEMBL2062453, “Lead optimization through VLAK protocol: new annelated pyrrolo-pyrimidine derivatives as antitumor agents” (2012).
# Legend:
# Format in all cases: functional
# [1] = test system: NCI-H522; assay: Cytotoxicity against human NCI-H522 cells assessed as cell growth at 10 uM after 48 hrs by SRB assay relative to control; conditions: NCI-H522, 48 h, read-out: Activity
# [2] = test system: RPMI-8226; assay: Cytotoxicity against human RPMI8226 cells assessed as cell growth at 10 uM after 48 hrs by SRB assay relative to control; conditions: RPMI-8226, 48 h, read-out: Activity
# [3] = test system: SF-539; assay: Cytotoxicity against human SF539 cells assessed as cell growth at 10 uM after 48 hrs by SRB assay relative to control; conditions: SF-539, 48 h, read-out: Activity
# [4] = test system: T47D; assay: Cytotoxicity against human T47D cells assessed as cell growth at 10 uM after 48 hrs by SRB assay relative to control; conditions: read-out: Activity
# Outline: (§1)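 NCI single-dose primary screen across about 60 human tumour lines. Each line was inoculated and preincubated on microtiter plates, then exposed to one concentration of agent for 48 h. Growth is reported as percent growth (G%) of treated cells versus untreated control cells.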
# [5] = test system: NCI-H460; assay: Cytotoxicity against human NCI-H460 cells assessed as cell growth at 10 uM after 48 hrs by SRB assay relative to control; conditions: NCI-H460, 48 h, read-out: Activity
# [6] = test system: CCRF-CEM; assay: Cytotoxicity against human CCRF-CEM cells assessed as cell growth at 10 uM after 48 hrs by SRB assay relative to control; conditions: read-out: Activity
# Outline: (§2)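 NCI primary screen of about 60 human tumour lines. Cells inoculated and preincubated, then a single test concentration added and cultures incubated 48 h. Result given as percent growth (G%) of treated versus untreated control cells.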
# [7] = test system: LOX IMVI; assay: Cytotoxicity against human LOXIMVI cells assessed as cell growth at 10 uM after 48 hrs by SRB assay relative to control; conditions: read-out: Activity; outline: as §2
# [8] = test system: A549; assay: Cytotoxicity against human A549 cells assessed as cell growth at 10 uM after 48 hrs by SRB assay relative to control; conditions: A549, 48 h, read-out: Activity; outline: as §2
# [9] = test system: SF-295; assay: Cytotoxicity against human SF295 cells assessed as cell growth at 10 uM after 48 hrs by SRB assay relative to control; conditions: SF-295, 48 h, read-out: Activity
# [10] = test system: NCI-H322M; assay: Cytotoxicity against human NCI-H322M cells assessed as cell growth at 10 uM after 48 hrs by SRB assay relative to control; conditions: read-out: Activity
# [11] = test system: MOLT-4; assay: Cytotoxicity against human MOLT4 cells assessed as cell growth at 10 uM after 48 hrs by SRB assay relative to control; conditions: MOLT-4, 48 h, read-out: Activity
# [12] = test system: SK-OV-3; assay: Cytotoxicity against human SKOV3 cells assessed as cell growth at 10 uM after 48 hrs by SRB assay relative to control; conditions: SK-OV-3, 48 h, read-out: Activity
# [13] = test system: HOP-92; assay: Cytotoxicity against human HOP92 cells assessed as cell growth at 10 uM after 48 hrs by SRB assay relative to control; conditions: HOP-92, 48 h, read-out: Activity; outline: as §2
# [14] = test system: SK-MEL-28; assay: Cytotoxicity against human SK-MEL-28 cells assessed as cell growth at 10 uM after 48 hrs by SRB assay relative to control; conditions: SK-MEL-28, 48 h, read-out: Activity
# [15] = test system: UACC-62; assay: Cytotoxicity against human UACC62 cells assessed as cell growth at 10 uM after 48 hrs by SRB assay relative to control; conditions: UACC-62, 48 h, read-out: Activity; outline: as §1
# [16] = test system: IGROV-1; assay: Cytotoxicity against human IGROV1 cells assessed as cell growth at 10 uM after 48 hrs by SRB assay relative to control; conditions: IGROV-1, 48 h, read-out: Activity; outline: as §2
# [17] = test system: EKVX; assay: Cytotoxicity against human EKVX cells assessed as cell growth at 10 uM after 48 hrs by SRB assay relative to control; conditions: read-out: Activity; outline: as §2
# [18] = test system: SNB-19; assay: Cytotoxicity against human SNB19 cells assessed as cell growth at 10 uM after 48 hrs by SRB assay relative to control; conditions: SNB-19, 48 h, read-out: Activity
# [19] = test system: UO-31; assay: Cytotoxicity against human UO31 cells assessed as cell growth at 10 uM after 48 hrs by SRB assay relative to control; conditions: UO-31, 48 h, read-out: Activity; outline: as §1
# [20] = test system: DU-145; assay: Cytotoxicity against human DU145 cells assessed as cell growth at 10 uM after 48 hrs by SRB assay relative to control; conditions: DU-145, 48 h, read-out: Activity; outline: as §2
# [21] = test system: HL-60(TB); assay: Cytotoxicity against human HL-60(TB) cells assessed as cell growth at 10 uM after 48 hrs by SRB assay relative to control; conditions: HL-60, 48 h, read-out: Activity
# [22] = test system: RXF 393; assay: Cytotoxicity against human RXF393 cells assessed as cell growth at 10 uM after 48 hrs by SRB assay relative to control; conditions: RXF 393, 48 h, read-out: Activity
# [23] = test system: ACHN; assay: Cytotoxicity against human ACHN cells assessed as cell growth at 10 uM after 48 hrs by SRB assay relative to control; conditions: read-out: Activity; outline: as §2
# [24] = test system: U-251; assay: Cytotoxicity against human U251 cells assessed as cell growth at 10 uM after 48 hrs by SRB assay relative to control; conditions: U-251, 48 h, read-out: Activity; outline: as §1
# [25] = test system: OVCAR-4; assay: Cytotoxicity against human OVCAR4 cells assessed as cell growth at 10 uM after 48 hrs by SRB assay relative to control; conditions: OVCAR-4, 48 h, read-out: Activity
# [26] = test system: M14; assay: Cytotoxicity against human M14 cells assessed as cell growth at 10 uM after 48 hrs by SRB assay relative to control; conditions: M14, 48 h, read-out: Activity; outline: as §2
# [27] = test system: SF-268; assay: Cytotoxicity against human SF268 cells assessed as cell growth at 10 uM after 48 hrs by SRB assay relative to control; conditions: SF-268, 48 h, read-out: Activity
# [28] = test system: HT-29; assay: Cytotoxicity against human HT-29 cells assessed as cell growth at 10 uM after 48 hrs by SRB assay relative to control; conditions: HT-29, 48 h, read-out: Activity; outline: as §2
# [29] = test system: NCI/ADR-RES; assay: Cytotoxicity against human NCI/ADR-RES cells assessed as cell growth at 10 uM after 48 hrs by SRB assay relative to control; conditions: read-out: Activity
# [30] = test system: UACC-257; assay: Cytotoxicity against human UACC257 cells assessed as cell growth at 10 uM after 48 hrs by SRB assay relative to control; conditions: UACC-257, 48 h, read-out: Activity; outline: as §1
# [31] = test system: OVCAR-5; assay: Cytotoxicity against human OVCAR5 cells assessed as cell growth at 10 uM after 48 hrs by SRB assay relative to control; conditions: OVCAR-5, 48 h, read-out: Activity
# [32] = test system: SK-MEL-5; assay: Cytotoxicity against human SK-MEL-5 cells assessed as cell growth at 10 uM after 48 hrs by SRB assay relative to control; conditions: SK-MEL-5, 48 h, read-out: Activity
# [33] = test system: Hs-578T; assay: Cytotoxicity against human Hs578T cells assessed as cell growth at 10 uM after 48 hrs by SRB assay relative to control; conditions: read-out: Activity; outline: as §2
# [34] = test system: SR; assay: Cytotoxicity against human SR cells assessed as cell growth at 10 uM after 48 hrs by SRB assay relative to control; conditions: read-out: Activity; outline: as §1
SMILES,growth at 10 µM [1] [%],growth at 10 µM [2] [%],growth at 10 µM [3] [%],growth at 10 µM [4] [%],growth at 10 µM [6] [%],growth at 10 µM [7] [%],growth at 10 µM [8] [%],growth at 10 µM [9] [%],growth at 10 µM [10] [%],growth at 10 µM [11] [%],growth at 10 µM [12] [%],growth at 10 µM [14] [%],growth at 10 µM [15] [%],growth at 10 µM [16] [%],growth at 10 µM [17] [%],growth at 10 µM [18] [%],growth at 10 µM [19] [%],growth at 10 µM [20] [%],growth at 10 µM [21] [%],growth at 10 µM [22] [%],other results
CSC1=Nc2c(c(C)c(-c3ccccc3)n2CCCC(=O)O)C2=NC(=O)CN12,84,88,92,106,102,77,101,105,131,87,114,84,95,88,95,104,82,116,83,96,growth at 10 µM [5]: 102%; growth at 10 µM [13]: 95%; growth at 10 µM [23]: 89%; growth at 10 µM [24]: 90%; growth at 10 µM [25]: 92%; growth at 10 µM [26]: 104%; growth at 10 µM [27]: 96%; growth at 10 µM [28]: 97%; growth at 10 µM [29]: 98%; growth at 10 µM [30]: 99%; growth at 10 µM [31]: 98%; growth at 10 µM [32]: 97%; growth at 10 µM [33]: 106%
CSC1=Nc2c(c(C)c(-c3ccccc3)n2CCCCl)C2=NC(=O)CN12,56,51,62,72,52,50,74,43,82,51,88,56,37,48,54,81,57,95,27,95,growth at 10 µM [34]: 13%; growth at 10 µM [13]: 65%; growth at 10 µM [23]: 88%; growth at 10 µM [24]: 52%; growth at 10 µM [25]: 76%; growth at 10 µM [26]: 31%; growth at 10 µM [27]: 77%; growth at 10 µM [28]: 23%; growth at 10 µM [29]: 58%; growth at 10 µM [30]: 84%; growth at 10 µM [31]: 86%; growth at 10 µM [32]: 51%; growth at 10 µM [33]: 85%
CSC1=Nc2c(c(C)c(-c3ccccc3)n2CCCN2CCN(C)CC2)C2=NC(=O)CN12,85,66,86,80,86,93,90,110,97,79,96,103,87,92,96,96,78,101,91,106,growth at 10 µM [5]: 101%; growth at 10 µM [34]: 70%; growth at 10 µM [23]: 90%; growth at 10 µM [24]: 101%; growth at 10 µM [25]: 89%; growth at 10 µM [26]: 100%; growth at 10 µM [27]: 88%; growth at 10 µM [28]: 98%; growth at 10 µM [29]: 98%; growth at 10 µM [30]: 100%; growth at 10 µM [31]: 99%; growth at 10 µM [32]: 91%; growth at 10 µM [33]: 75%
CSC1=Nc2c(c(C)c(-c3ccccc3)n2CCCN2CCCCC2)C2=NC(=O)CC(C)N12 (configuration not stated),36,-51,79,-2,21,42,32,39,62,68,27,43,54,23,42,20,57,48,-33,56,growth at 10 µM [5]: 38%; growth at 10 µM [34]: 2%; growth at 10 µM [23]: 67%; growth at 10 µM [24]: 12%; growth at 10 µM [25]: 44%; growth at 10 µM [26]: 60%; growth at 10 µM [27]: 66%; growth at 10 µM [28]: 21%; growth at 10 µM [29]: 82%; growth at 10 µM [30]: 41%; growth at 10 µM [31]: 83%; growth at 10 µM [32]: 10%; growth at 10 µM [33]: 11%
